Here are results for 24 compounds from ChEMBL document CHEMBL1124413, “Quinazoline antifolate thymidylate synthase inhibitors: nitrogen, oxygen, sulfur, and chlorine substituents in the C2 position” (J Med Chem, 1989).

Molecules are shown by their SMILES. ≈ marks a conversion by molar mass, not a printed value. Where only a bound is given, the exact number is not on record here.

Data set [1] in a line: pH attained by the compound at saturation after dissolving in 0.20 M aqueous NaH2PO4 initially at pH 7. It is filed as ADME. Particulars: buffer.
The nature of data set [2]: Compound was tested for its solubility in 0.20 M aqueous NaH2PO4 initially at pH 7. Type of data set: ADME. To be noted: 0.20 M aqueous NaH2PO4, pH 7.
A short description of data set [3]: Compound was tested for its solubility in 0.01 M aqueous NaH2PO4 initially at pH 7. It is filed as ADME. To be noted: 0.01 M aqueous NaH2PO4, pH 7. The method, boiled down:
(§1)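 Compound was dissolved to saturation in 0.01 M aqueous NaH2PO4 adjusted initially to pH 7. Solubility was reported as mg/mL, and the pH reached by the saturated solution was recorded.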

A further data set deals with L1210. In words: Tested for inhibition of L1210 mouse leukemia cell growth in culture. Type of data set: functional, cell-based. The method, boiled down:
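L1210 mouse leukemia cells were grown in culture with the test agent. The result was expressed as IC50, the concentration that inhibits cell growth by 50%.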

Data set [4] in a line: pH attained by the compound at saturation after dissolving in 0.01 M aqueous NaH2PO4 initially at pH 7. To be noted: buffer. Type of data set: ADME. The method, boiled down:
as §1

Another data set deals with T1, Dihydrofolate reductase (Homo sapiens, UniProt P00374).
T1 sequence (P00374 whole entry): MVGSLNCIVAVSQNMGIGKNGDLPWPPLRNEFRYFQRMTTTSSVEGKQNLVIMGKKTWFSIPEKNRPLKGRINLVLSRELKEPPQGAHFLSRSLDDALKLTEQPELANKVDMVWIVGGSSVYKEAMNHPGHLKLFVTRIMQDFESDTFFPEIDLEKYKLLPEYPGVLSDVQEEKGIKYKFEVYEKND
In words: Effect against dihydrofolate reductase (DHFR).

Take `C#CCN(Cc1ccc2[nH]c(N)nc(=O)c2c1)c1ccc(C(=O)NC(CCC(=O)O)C(=O)O)cc1` (stereo not drawn): the results for the pH in data set [1] and in data set [4] were 6.78 and 5.76, respectively. The solubility in data set [2] amounted to 60 µg/mL (≈ 126 µM); in data set [3], 50 µg/mL (≈ 105 µM). The compound also registered a half-inhibitory concentration (IC50) with L1210 of 3.4 µM.

For `C#CCN(Cc1ccc2nc(NCC)nc(O)c2c1)c1ccc(C(=O)NC(CCC(=O)O)C(=O)O)cc1` (stereo not drawn), the concentration for half-maximal inhibition (IC50) in the data set on L1210 was above 100 µM.

With `C#CCN(Cc1ccc2nc(NC)nc(O)c2c1)c1ccc(C(=O)NC(CCC(=O)O)C(=O)O)cc1` (stereo not drawn), half-maximal inhibition with L1210 (IC50) required 24 µM.

In turn, `C#CCN(Cc1ccc2nc(NCC(=O)O)nc(O)c2c1)c1ccc(C(=O)NC(CCC(=O)O)C(=O)O)cc1` (stereo not drawn) showed an IC50 in the data set on L1210 above 100 µM.

In the data set on L1210, `C#CCN(Cc1ccc2nc(NCCO)nc(O)c2c1)c1ccc(C(=O)NC(CCC(=O)O)C(=O)O)cc1` (stereo not drawn) came in with an IC50 of 47 µM.

Regarding `COc1nc(O)c2cc(CN(C)c3ccc(C(=O)NC(CCC(=O)O)C(=O)O)cc3)ccc2n1` (stereo not drawn), in the data set on L1210, the midpoint of inhibition, the IC50, lay at 7 µM.

In the data set with L1210, `C#CCN(Cc1ccc2nc(SC)nc(O)c2c1)c1ccc(C(=O)NC(CCC(=O)O)C(=O)O)cc1` (stereo not drawn) returned an IC50 of 13 µM.

`COc1nc(O)c2cc(CN(CCF)c3ccc(C(=O)NC(CCC(=O)O)C(=O)O)cc3)ccc2n1` (stereo not drawn) gave an IC50 in the data set with L1210 of 17 µM. The IC50 values of the last two compounds are within 1.5-fold of each other.

For `C#CCN(Cc1ccc2nc(NCCN)nc(O)c2c1)c1ccc(C(=O)NC(CCC(=O)O)C(=O)O)cc1` (stereo not drawn), the IC50 in the data set with L1210 came out at 97 µM.

`C#CCN(Cc1ccc2nc(N(C)C)nc(O)c2c1)c1ccc(C(=O)NC(CCC(=O)O)C(=O)O)cc1` (stereo not drawn): the IC50 with L1210 was above 100 µM.

Regarding `C#CCN(Cc1ccc2nc(OCCOC)nc(O)c2c1)c1ccc(C(=O)NC(CCC(=O)O)C(=O)O)cc1` (stereo not drawn), in the data set with L1210, the IC50 is 100 µM.

As to `COc1nc(O)c2cc(CNc3ccc(C(=O)NC(CCC(=O)O)C(=O)O)cc3)ccc2n1` (stereo not drawn), half-maximal inhibition with L1210 (IC50) was put at 6.4 µM. This compound also displayed an inhibitory constant (Ki) on Dihydrofolate reductase of around 0.6 µM.

In the data set on L1210, `C#CCN(Cc1ccc2nc(OCC)nc(O)c2c1)c1ccc(C(=O)NC(CCC(=O)O)C(=O)O)cc1` (stereo not drawn) returned a 50% inhibitory concentration (IC50) above 100 µM.

Turning to `C#CCN(Cc1ccc2nc(OC)nc(O)c2c1)c1ccc(C(=O)NC(CCC(=O)O)C(=O)O)cc1` (stereo not drawn), the pH in data set [1] turned out to be 5.67; in data set [4], 4.93. Moreover, the solubility was 6600 µg/mL (≈ 13400 µM) in data set [2] and 1200 µg/mL (≈ 2440 µM) in data set [3]. Further, half-maximal inhibition in the data set with L1210 (IC50) was put at 1.9 µM.

`COc1nc(O)c2cc(CN(CCCO)c3ccc(C(=O)NC(CCC(=O)O)C(=O)O)cc3)ccc2n1` (stereo not drawn): the half-inhibitory concentration (IC50) in the data set with L1210 came to 80 µM. That is a double-digit micromolar value.

On to `C#CCN(Cc1ccc2nc(-n3ccnc3)nc(O)c2c1)c1ccc(C(=O)NC(CCC(=O)O)C(=O)O)cc1` (stereo not drawn), for which, in the data set on L1210, the IC50 is above 100 µM.

As to `C#CCN(Cc1ccc2nc(S)nc(O)c2c1)c1ccc(C(=O)NC(CCC(=O)O)C(=O)O)cc1` (stereo not drawn), 60 µM corresponded to half-maximal inhibition in the data set on L1210 (IC50). This counts as double-digit micromolar.

Regarding `C#CCN(Cc1ccc2nc(Cl)nc(O)c2c1)c1ccc(C(=O)NC(CCC(=O)O)C(=O)O)cc1` (stereo not drawn), the 50% inhibitory concentration (IC50) in the data set on L1210 came to 67 µM. The IC50 values of the last two compounds are within 1.5-fold of each other.

Consider `C#CCN(Cc1ccc2nc(Oc3ccccc3)nc(O)c2c1)c1ccc(C(=O)NC(CCC(=O)O)C(=O)O)cc1` (stereo not drawn), for which the IC50 with L1210 is above 100 µM.

In turn, `CCN(Cc1ccc2nc(OC)nc(O)c2c1)c1ccc(C(=O)NC(CCC(=O)O)C(=O)O)cc1` (stereo not drawn) displayed a 50% inhibitory concentration (IC50) in the data set on L1210 of 12 µM.

In the data set on L1210, `C=CCN(Cc1ccc2nc(OC)nc(O)c2c1)c1ccc(C(=O)NC(CCC(=O)O)C(=O)O)cc1` (stereo not drawn) showed an IC50 of 16 µM. This IC50 and that of the compound before are within 1.5-fold of each other.

Compound `COc1nc(O)c2cc(CN(CCO)c3ccc(C(=O)NC(CCC(=O)O)C(=O)O)cc3)ccc2n1` (stereo not drawn) showed a concentration for half-maximal inhibition (IC50) with L1210 of 7.3 µM.

`C#CCN(Cc1ccc2nc(NCCN(C)C)nc(O)c2c1)c1ccc(C(=O)NC(CCC(=O)O)C(=O)O)cc1` (stereo not drawn) showed an IC50 in the data set with L1210 above 100 µM.

In the data set on L1210, `C#CCN(Cc1ccc2nc(OCCO)nc(O)c2c1)c1ccc(C(=O)NC(CCC(=O)O)C(=O)O)cc1` (stereo not drawn) returned an IC50 above 100 µM.

Usually solubility stands for the dissolved amount per volume that the medium holds. A high value points to a readily soluble substance. Usually IC50 stands for the concentration that inhibits the measured activity by half. The Ki is the equilibrium dissociation constant of an inhibitor or competing ligand from its target.
